This passage reports cytotoxicity results from ChEMBL document CHEMBL4513216, “Probing the Open Global Health Chemical Diversity Library for Multistage-Active Starting Points for Next-Generation Antimalarials” (ACS Infect Dis, 2020).

Each structure is given as a SMILES string.

The series is described as follows: Toxicity liver stage against HepG2, at 10uM. The settings on record: human, HepG2-A16-CD81EGFP cells; read-out: INHIBITION
Details: test concentration 10 uM, cell line HepG2-A16-CD81EGFP. In kind it is cell-based. The essentials: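 Uninfected HepG2-A16-CD81EGFP cells, 3 × 10^3 per well, 1536-well, plated on prespotted compound at 10 μM final, parasite-free screening media added to match infected plates; puromycin 10 μM positive, DMSO 0.5% negative; run in parallel with 48 h PbLuc assay at 37 °C, 5% CO2; viability by CellTiter-Glo luminescence, normalized to controls.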
On to `O=C(CNC1(c2ccc(Cl)cc2)CCOCC1)NC1CCCC1`, for which the cytotoxicity at 10 µM is 2.32%.

On to `CNC(=O)[C@H]1C[C@H]2CN(Cc3ccc(OC)cc3)C[C@@H]1O2`, for which the cytotoxicity at 10 µM came to 3.02%.

For the compound `CCn1ccnc1CN1CCN(C(C)C(=O)NCc2ccco2)CC1` (configuration not stated), the cytotoxicity at 10 µM turned out to be 7.79%.

`CN(Cc1cccc(Cl)c1)Cc1nnsc1Cl`: the cytotoxicity at 10 µM turned out to be 6.78%.

Turning to `CCC(C)NC(=O)Cn1ncc2c1c(C)nn2CC` (configuration not stated), the cytotoxicity at 10 µM is 3.24%.

Take `Cc1ccc(N2CCC3(CCC(=O)N3Cc3ccncc3)CC2)nn1`: the cytotoxicity at 10 µM is -110%.

`Cc1nc(C)c(CNCc2nnc3n2CCCC3C(F)(F)F)s1` (configuration not stated): the cytotoxicity at 10 µM stood at 3.28%.

Take `COc1cccc(N2CCN(CCC(=O)NC3CCCC3)CC2)c1`: the cytotoxicity at 10 µM was -5.93%.

`O=C(NCc1cnc2n1CCN(CC1CC1)CC2)C1CCC1`: the cytotoxicity at 10 µM is -12.9%.

Take `Cc1cccnc1CN1CC[C@@](C)(O)[C@H](Oc2ccccc2)C1`: the cytotoxicity at 10 µM was -9.11%.

Regarding `OC(CN1CCOCC1)c1ccc(Br)cc1` (configuration not stated), the cytotoxicity at 10 µM is -6.58%.

As to `Cc1ccc(C(=O)N2CCc3ncnc(C)c3CC2)cn1`, the cytotoxicity at 10 µM came to 9.75%.

As for `COCCN1CCC(c2nc3c([nH]2)CCCNC3=O)CC1`, the cytotoxicity at 10 µM worked out at 0.583%.

With `CCO[C@H]1CN(C(=O)c2ccnnc2)[C@@H]2COC[C@H]12`, the cytotoxicity at 10 µM turned out to be 0.403%.

As for `CC(C)[C@H]1CN(c2ccncc2)C[C@@H]1NC(=O)C1(C#N)CCOCC1`, the cytotoxicity at 10 µM was -9.21%.

`CC(C)N1CCC(CC(=O)NCCc2cc(O)ncn2)CC1`: the cytotoxicity at 10 µM turned out to be 6.36%.

Take `COC(=O)N1CCC(NC2CCSCC2)C1` (configuration not stated): the cytotoxicity at 10 µM is -8.23%.

On to `CN1CCN(C(=O)CCn2nnc3ccccc32)CC(C(N)=O)C1` (configuration not stated), for which the cytotoxicity at 10 µM was 2.24%.

For `Cc1cc(CNC(=O)c2cn(CCC3CCCCN3)nn2)on1` (configuration not stated), the cytotoxicity at 10 µM is -7.19%.

Take `CSc1nccn1-c1cccc(C(=O)NCC(F)(F)F)c1`: the cytotoxicity at 10 µM is -0.312%.

Turning to `CN1CCS(=O)(=O)[C@@H]2CCN(C(=O)CC(C)(C)C)CC[C@@H]21`, the cytotoxicity at 10 µM came to 1.2%.

Regarding `CCN(C)CC1CCN(C(=O)Nc2ccc(C)cc2)C1` (configuration not stated), the cytotoxicity at 10 µM came to 2.89%.

Take `CCCNC(=O)CCNC(=O)N1CCC(=Cc2ccccc2)CC1`: the cytotoxicity at 10 µM was found to be 1.47%.

Take `CCOCCC(=O)N(CCC#N)c1ccc(C)c(C)c1`: the cytotoxicity at 10 µM worked out at 4.06%.

As for `O=C1CC[C@H]2[C@H](CCN2Cc2ccccn2)N1CC1CCOCC1`, the cytotoxicity at 10 µM worked out at 3.59%.

`O=C(O)[C@]12CCCN(Cc3ccncc3)[C@@H]1CCN(c1cnccn1)C2`: the cytotoxicity at 10 µM came to 20.4%.

Turning to `O=C(NCc1cc[nH]n1)NCC(c1ccccc1)N1CCOCC1` (configuration not stated), the cytotoxicity at 10 µM is -3.39%.

Turning to `CCn1ncc(S(=O)(=O)N2CCCC3(CC=CNC3=O)C2)c1C` (configuration not stated), the cytotoxicity at 10 µM was -7.6%.

For the compound `Cn1c(Cn2cccn2)nnc1C1CCN(Cc2cccnc2)CC1`, the cytotoxicity at 10 µM stood at 6.01%.

`Cn1cccc1C(=O)N1CCCC2(CCN(CCN3CCCC3)C2=O)C1` (configuration not stated): the cytotoxicity at 10 µM is -10.8%.

Take `Cc1c(C(=O)NCCCC(N)=O)sc2ccc(F)cc12`: the cytotoxicity at 10 µM came out at 14.6%.

Consider `CCOCC(=O)NCc1cc(Br)ccc1OC(F)F`, for which the cytotoxicity at 10 µM came out at 21.9%.

As for `Cc1cc(CNc2cc(-c3ccoc3C)nn2CCO)c(C)o1`, the cytotoxicity at 10 µM was -0.598%.

For the compound `CO[C@@H]1CC[C@H]2[C@H]1OCCN2C(=O)c1nn(C)c2ccccc12`, the cytotoxicity at 10 µM was found to be 1.31%.

For the compound `O=C1NCCCCC1NC(=O)C1(c2ccccc2)CCOCC1` (configuration not stated), the cytotoxicity at 10 µM is -14.2%.

As to `CC(C)C(=O)N1CCC2(CCCN(CCOc3ccccc3)C2)C1` (configuration not stated), the cytotoxicity at 10 µM worked out at 6.71%.

For `O=C(NCc1ccco1)[C@@]12CCO[C@@H]1CCN(CC1CCOCC1)C2`, the cytotoxicity at 10 µM came out at 6.06%.

`CCOCCN1CCN(Cc2csc(-c3cnn(C)c3)n2)CC1`: the cytotoxicity at 10 µM was -4.95%.

As to `Cc1nc(C)n(CC2CCCN(CCC(=O)N3CCOCC3)C2)n1` (configuration not stated), the cytotoxicity at 10 µM is -6.7%.

`Cc1csc(CN2CCC[C@]3(C[C@H](Oc4ccccn4)CO3)C2)n1`: the cytotoxicity at 10 µM was -14%.

Regarding `O=C1CC(c2ccccc2F)c2c(n3ccsc3nc2=O)N1` (configuration not stated), the cytotoxicity at 10 µM was -5.93%.

With `CC(C)c1nc(C2CCCN2c2ncc(C(N)=O)cc2Cl)no1` (configuration not stated), the cytotoxicity at 10 µM was 13.4%.

As for `Cn1nnc2c1C(COCC1CC1)CN(C(=O)CC1=CCCCC1)C2` (configuration not stated), the cytotoxicity at 10 µM is -99.3%.

On to `COCC(O)CN1CCC(=O)N(CC=C(C)C)Cc2ccccc21` (configuration not stated), for which the cytotoxicity at 10 µM was found to be 1.87%.

On to `Cc1ncsc1CN1CCN(C)C2(CCC(=O)N(CCO)CC2)C1` (configuration not stated), for which the cytotoxicity at 10 µM was -9.8%.

Turning to `CCn1cnnc1C1CCN(C(=O)c2cc(C)n(CC)c2C)CC1`, the cytotoxicity at 10 µM is -6.08%.

Take `CSc1nc(C2CC2)nc(C)c1C(=O)NCc1ncc(C)o1`: the cytotoxicity at 10 µM was -3.71%.

On to `CC(C)CCc1nc(CN2CCOC(Cn3cncn3)C2)cs1` (configuration not stated), for which the cytotoxicity at 10 µM was -6.06%.

Regarding `CCN1CCC(CNCc2cc(OC)ccc2OC)C1` (configuration not stated), the cytotoxicity at 10 µM is -2%.

Regarding `COC1CN(C(=O)NC2CCCC2)CCC(=O)N(C)c2ccccc21` (configuration not stated), the cytotoxicity at 10 µM was -9.35%.

As for `O=C(C1CCCCN1Cc1nc(-c2ccco2)no1)N1CCCC1` (configuration not stated), the cytotoxicity at 10 µM is -4.64%.

For `Cc1ccc(CN2CCCn3c(nc(Cn4ccnc4)cc3=O)C2)s1`, the cytotoxicity at 10 µM came to 4.24%.

In the case of `COCCN(CCOC)c1ncccc1I`, the cytotoxicity at 10 µM is -2.69%.

In the case of `Cc1ccccc1OCC(O)CN1CCC(c2ccn[nH]2)CC1` (configuration not stated), the cytotoxicity at 10 µM turned out to be 0.531%.

As for `Cc1cc(N(C)C)nc(N2CCN(Cc3nccn3C)CC2)n1`, the cytotoxicity at 10 µM was -4.05%.

For `O=C1C(n2nnc(-c3ccsc3)n2)CCN1CC(F)(F)F` (configuration not stated), the cytotoxicity at 10 µM was found to be 0.519%.

As for `O=C(O)[C@]12CCCN(Cc3ccccc3)C[C@H]1CN(c1ncccn1)C2`, the cytotoxicity at 10 µM was -8.33%.

As to `Fc1cccc(N2CCCC3(CN(Cc4nccs4)CCO3)C2)c1` (configuration not stated), the cytotoxicity at 10 µM is -58.2%.

Regarding `Cc1cc(O)nc(C2CCCN(CCO)C2)n1` (configuration not stated), the cytotoxicity at 10 µM is -14.6%.

With `O=C(c1cccnc1)N1CCCC1C1CCN(Cc2ccccc2)CC1` (configuration not stated), the cytotoxicity at 10 µM is -3.24%.

Regarding `O=C(NC1CCCC1)[C@H]1C[C@H]2OCC[C@H]2N(Cc2ccoc2)C1`, the cytotoxicity at 10 µM was -77.3%.

Consider `Cc1nccn1CCCC(=O)N1CCC2(CCC(=O)N(C(C)C)C2)CC1`, for which the cytotoxicity at 10 µM was -10.8%.

For the compound `O=C(c1cccs1)N1CCCn2cnc(COCC3CC3)c2C1`, the cytotoxicity at 10 µM was -81.3%.

On to `CC(C)(C#N)c1ccccc1CN(CCO)Cc1ccsc1`, for which the cytotoxicity at 10 µM was 20%.

Turning to `CS(=O)(=O)c1ccc(CNC(=O)N2CCC(C(N)=O)CC2)cc1`, the cytotoxicity at 10 µM is -3.78%.

On to `Cc1ccccc1CNC(=O)Cn1ncc2c1c(C)nn2C`, for which the cytotoxicity at 10 µM was determined as 9.71%.

`O=C(NCCN1CCCCC1)c1nc(-c2cccc3[nH]ccc23)no1`: the cytotoxicity at 10 µM is 0.142%.

`CC(=O)N(C)Cc1ccccc1NC(=O)c1cnn(C)c1C`: the cytotoxicity at 10 µM is 2.31%.

In the case of `COc1cccc(OC2CN(C(=O)CCn3cnc4ccccc43)C2)c1`, the cytotoxicity at 10 µM stood at 3.67%.

Consider `O=C(c1ccc(-n2cccc2)c(F)c1)N1CCCN2CCCC2C1` (configuration not stated), for which the cytotoxicity at 10 µM was -2.45%.

On to `O=C(O)C1(Oc2ccccc2)CCN(c2ccncc2)CC1`, for which the cytotoxicity at 10 µM was -3.99%.

On to `CCN(Cc1nc2c(cnn2C)c(=O)[nH]1)c1ccc(F)cc1`, for which the cytotoxicity at 10 µM was -1.67%.

As to `Cc1nc(CN2C(=O)CC[C@H]3[C@@H]2CCN3C(=O)c2ccsc2)cs1`, the cytotoxicity at 10 µM came out at 1.8%.

Regarding `Cc1nn(C)c(C)c1C1COCCN1C(=O)c1ccc(Cl)o1` (configuration not stated), the cytotoxicity at 10 µM came out at 2.01%.

On to `CS(=O)(=O)N1C[C@H]2CCC[C@@]2(COc2ccccn2)C1`, for which the cytotoxicity at 10 µM was 1.13%.

For `Cc1noc(C)c1CCCNC(=O)Nc1ccc2c(c1)COC2`, the cytotoxicity at 10 µM came out at 3.27%.

On to `CC(C)(C)c1noc(-c2ccnc(-n3cnc(C(=O)O)c3)c2)n1`, for which the cytotoxicity at 10 µM was found to be 5.41%.

As to `c1ccc(O[C@@H]2CN(Cc3nccs3)[C@@H]3CCCO[C@@H]32)nc1`, the cytotoxicity at 10 µM is -8.52%.

As to `CCn1nc(C)c(C(=O)NCc2csc(C3CC3)n2)c1C`, the cytotoxicity at 10 µM turned out to be 20.5%.

Turning to `Cc1ccc(OCC(C)NC(=O)CN(C)c2ccc(C#N)cn2)cc1` (configuration not stated), the cytotoxicity at 10 µM is -6.05%.

Regarding `Cc1nn(C)c2nc(C(C)C)cc(C(=O)Nc3n[nH]c(C4CC4)n3)c12`, the cytotoxicity at 10 µM is -4.38%.

As to `CNc1cc(CCNS(=O)(=O)c2ccccc2)nc(-c2ccccn2)n1`, the cytotoxicity at 10 µM was found to be 5.13%.

For `Cc1nn(C)cc1-c1ccnc(N2CCSCC2)n1`, the cytotoxicity at 10 µM stood at 3.47%.

Regarding `O=C(c1cc[nH]n1)N1CCc2ncnc(N3CCSCC3)c2CC1`, the cytotoxicity at 10 µM was -3.67%.

For `CC(NCc1cccc(S(=O)(=O)N(C)C)c1)c1ccccn1` (configuration not stated), the cytotoxicity at 10 µM was -10.5%.

Take `NC(=O)C1(CCCc2ccccn2)CCCN(CCO)C1` (configuration not stated): the cytotoxicity at 10 µM was found to be 3.38%.

Consider `O=C(c1ccco1)N1CCC2(CCC(=O)N2Cc2ccncc2)CC1`, for which the cytotoxicity at 10 µM stood at 1.29%.

As to `CCCNC(=O)C1CCCN(c2ccc3nncn3n2)C1` (configuration not stated), the cytotoxicity at 10 µM came to 10.7%.

For the compound `COc1ccccc1C1CNC(=O)c2nc(-c3c(C)n[nH]c3C)[nH]c2C1` (configuration not stated), the cytotoxicity at 10 µM is -8%.

On to `CN1CCN(C(=O)c2cncc(CC3CCCN(C)C3)c2)CC1` (configuration not stated), for which the cytotoxicity at 10 µM was found to be 7.87%.

For `Cc1cc(CNC(=O)c2cc(NC(=O)C(C)C)ccc2Cl)no1`, the cytotoxicity at 10 µM worked out at 13.6%.

For the compound `Cc1nc(C)n(CC2CCCN(CC(=O)Nc3nncs3)C2)n1` (configuration not stated), the cytotoxicity at 10 µM is -3.79%.

For `O=C(CCc1ccc2c(c1)OCO2)N1CCCC(n2cccn2)C1` (configuration not stated), the cytotoxicity at 10 µM is -15.8%.

Turning to `CCC(=O)Nc1cc(Br)cn(C)c1=O`, the cytotoxicity at 10 µM is -1.34%.

As to `O=C(c1cc(-c2cccnc2)[nH]n1)N1CCCC(Cc2ccccn2)C1` (configuration not stated), the cytotoxicity at 10 µM was determined as 7.5%.

As for `CN(C)C(C(=O)N1CC(c2ccccn2)C1)c1ccc2c(c1)OCO2` (configuration not stated), the cytotoxicity at 10 µM turned out to be 10.6%.

Regarding `Cc1c(C(C)NC(=O)C2CCCC2)cnn1C` (configuration not stated), the cytotoxicity at 10 µM was -10.9%.
